Source: ChEMBL document CHEMBL5032499, “A Druglike Small Molecule that Targets r(CCUG) Repeats in Myotonic Dystrophy Type 2 Facilitates Degradation by RNA Quality Control Pathways” (J Med Chem, 2021)
Active and inactive are the calls of the source. The calls are words filed in the database; no cut-off is given here.

Assays:
[1] = organism: Homo sapiens; test: Binding affinity to r(GACAGCCUGCUGUC)2 (unknown origin) duplex assessed as resonance shift in H6 and H8 protons of RNA […] by 1D NMR spectroscopy
Summary of the method: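 For 1D NMR, RNA at 100 μM in 100% D2O was titrated with compound at 0.5, 1.0, 1.5 and 2.0 compound:RNA molar ratios, each in a separate sample.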

[2] = test system: Fibroblast; test: Cytotoxicity against DM2 patient derived fibroblast assessed as cell viability upto 20 uM incubated for 48 hrs by Cell Titre-Glo assay; type: cell-based; settings: human
Summary of the method: (§1)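 DM2 patient-derived fibroblasts were grown in high-glucose DMEM with 20% FBS at 37 °C, 5% CO2. After 48 h of compound treatment, viability was read as CellTiter-Glo luminescence after 10 min at room temperature (n = 6 replicates, one independent experiment).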

[3] = organism: Homo sapiens; test: Binding affinity to r(GACAGCCUGCUGUC)2 duplex (unknown origin) assessed as positive phase signal at 300 uM by waterLOGSY NMR spectroscopy
Summary of the method: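 For WaterLOGSY NMR, each compound at 300 μM was run alone or with 15 μM RNA (20:1 compound:RNA) in H2O containing 5% D2O by volume.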

[4] = Induction of disruption of r(CCUG)12-MBNL1 complex (unknown origin) incubated for 15 mins by TR-FRET assay; design: species or system Homo sapiens
Summary of the method: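 Biotinylated r(CCUG)12 was folded at 60 °C for 5 min in 20 mM HEPES pH 7.5, 110 mM KCl, 10 mM NaCl. It was then brought to assay buffer (plus 2 mM MgCl2, 2 mM CaCl2, 5 mM DTT, 0.1% BSA, 0.5% Tween-20) and preincubated 15 min with MBNL1-His6 (final 80 nM RNA, 60 nM protein). Compound was added for 15 min, then streptavidin-XL665 (40 nM) and anti-His6-Tb (0.44 ng/μL) for 30 min at room temperature. TR-FRET 545/665 ratios were read; IC50 was taken from dose-response fits.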

[5] = test system: Fibroblast; test: Cytotoxicity against DM2 patient derived fibroblast assessed as cell viability at 5 uM incubated for 48 hrs by Cell Titre-Glo assay; type: cell-based; settings: human; summary of the method: as §1
[6] = organism: Homo sapiens; test: Inhibition of r(CCUG)12-MBNL1 complex formation (unknown origin) assessed as rescue of IR exon 11 splicing defect at 5 uM by RT-PCR analysis; design: scale not given: the % may be the effect or the level left
Summary of the method: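 DM2 patient fibroblasts were treated at ~40% confluency for 48 h. About 1 μg of total RNA was reverse transcribed, and IR exon 11 was PCR-amplified for 35 cycles (95 °C/58 °C/72 °C). Products were resolved on 2% agarose stained with ethidium bromide and quantified by densitometry. Percent rescue was calculated as (DM2 untreated − treated exclusion)/(DM2 untreated − WT exclusion) × 100.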

CN(C)c1ccc(Nc2nc(NCCCO)c3ccccc3n2)cc1
Activity [1]: Active
Activity [2]: Non-Toxic
Activity [3]: Active
IC50 [4]: 40 µM

Cc1ccc2nc(Nc3ccc4nc(C)oc4c3)nc(NCCCO)c2c1
IC50 [4]: 10 µM

CC(O)c1cccc(Nc2nc(N3CCCC3)c3ccccc3n2)c1 (stereo unspecified)
IC50 [4]: 70 µM

OCCCNc1nc(Nc2ccc3c(c2)OC(F)(F)O3)nc2ccccc12
IC50 [4]: 170 µM

COc1ccc(Nc2nc(NCCO)c3ccccc3n2)cc1Cl
IC50 [4]: 50 µM

Cc1ccc2nc(Nc3ccc4c(c3)OCCO4)nc(NCCCO)c2c1
IC50 [4]: 12.7 µM

COc1ccc(Nc2nc(N(C)C)c3ccccc3n2)cc1
IC50 [4]: 65 µM

Cc1ccc2nc(Nc3ccc4nc(NCC(C)C)sc4c3)nc(NCCCO)c2c1
Activity [5]: Toxic
IC50 [4]: 0.3 µM

COCCn1cncc1CNC(=O)Nc1ccc2cnn(C)c2c1
IC50 [4]: 200 µM

Cc1ccc2nc(Nc3ccc4nc(-c5ccccc5C)sc4c3)nc(NCCCO)c2c1
IC50 [4]: 200 µM

OCCCNc1nc(Nc2ccc3c(c2)OCCO3)nc2c1COC2
IC50 [4]: 200 µM

CC(=O)c1cccc(Nc2nc(NCCCO)c3ccccc3n2)c1
IC50 [4]: 75 µM

Cc1ccc2nc(Nc3ccc4nc(-c5ccc(F)cc5)sc4c3)nc(NCCCO)c2c1
Activity [5]: Toxic
IC50 [4]: 200 µM

CN(C)c1nc(Nc2ccc(C(N)=O)cc2)nc2ccccc12
Activity [3]: inactive
IC50 [4]: 50 µM

CN(C)c1nc(Nc2cccc(O)c2)nc2ccccc12
IC50 [4]: 75 µM

COc1cccc(Nc2nc(N(C)C)c3ccccc3n2)c1
IC50 [4]: 85 µM

COc1cc(-c2nc3cc(-n4cnnn4)ccc3[nH]2)ccc1OCCN1CCCC1
IC50 [4]: 70 µM

OCCCNc1nc(Nc2ccc3c(c2)OCCO3)nc2ccc(F)cc12
IC50 [4]: 60 µM

Cc1ccc2nc(Nc3ccc4nc(NC5CCN(Cc6ccccc6)CC5)sc4c3)nc(NCCCO)c2c1
Activity [5]: Toxic
IC50 [4]: 0.4 µM

Cc1cccc2c(NCCCO)nc(Nc3ccc4c(c3)OCCO4)nc12
IC50 [4]: 105 µM

COC(=O)c1cccc(Nc2nc(N)c3ccccc3n2)c1
IC50 [4]: 200 µM

CCOc1ccc(C(=O)Nc2cc(-c3nc4ccccc4[nH]3)ccc2Cl)cc1[N+](=O)[O-]
IC50 [4]: 105 µM

Cc1ccc2nc(Nc3ccc4nc(-c5ccc6[nH]ccc6c5)sc4c3)nc(NCCCO)c2c1
IC50 [4]: 200 µM

OCCCNc1nc(Nc2cccc(O)c2)nc2ccccc12
IC50 [4]: 200 µM

Cc1ccc2nc(Nc3ccc4nc(NCC(C)(C)O)sc4c3)nc(NCCCO)c2c1
Activity [5]: Non-Toxic
Activity [6]: 30%
IC50 [4]: 1 µM

COc1cccc(Nc2nc(NCCCO)c3ccccc3n2)c1
IC50 [4]: 100 µM

C=CCNc1nc(Nc2ccc(O)cc2)nc2ccccc12
IC50 [4]: 85 µM

Cc1ccc2nc(Nc3ccc4nc(NCCN5CCOCC5)sc4c3)nc(NCCCO)c2c1
Activity [5]: Toxic
IC50 [4]: 0.3 µM

Cc1nc2ccc(Nc3nc(NCCCO)c4ccccc4n3)cc2s1
IC50 [4]: 7 µM

Cc1ccc2nc(Nc3ccc4nc(C(N)=O)sc4c3)nc(NCCCO)c2c1
IC50 [4]: 200 µM

CC(=O)Nc1cccc(Nc2nc(N(C)C)c3ccccc3n2)c1
IC50 [4]: 80 µM

OCCCNc1nc(Nc2ccc3c(c2)OCCO3)nc2c1CCCC2
IC50 [4]: 90 µM

CC(=O)Nc1cccc(Nc2nc(NCC3CCCO3)c3ccccc3n2)c1 (stereo unspecified)
IC50 [4]: 90 µM

Cc1ccc2nc(Nc3ccc4nc(-c5cccc(F)c5)sc4c3)nc(NCCCO)c2c1
IC50 [4]: 200 µM

Cc1ccccc1Nc1nc(NCCCO)c2ccccc2n1
IC50 [4]: 80 µM

CC(=O)Nc1cccc(Nc2nc(N3CCCC3)c3ccccc3n2)c1
IC50 [4]: 70 µM

OCCCNc1nc(Nc2ccc(O)cc2)nc2ccccc12
IC50 [4]: 95 µM

Cc1ccc2nc(Nc3ccc4nc(N5CCOCC5)sc4c3)nc(NCCCO)c2c1
Activity [5]: Toxic
IC50 [4]: 0.2 µM

Cc1n[nH]c2nc(Nc3ccc4c(c3)OCCO4)nc(NCCCO)c12
IC50 [4]: 200 µM

Cn1ncc2ccc(Nc3nc(NCCCO)c4ccccc4n3)cc21
IC50 [4]: 30 µM

OCCCNc1nc(Nc2ccc3c(c2)OCCO3)nc2cc(F)ccc12
IC50 [4]: 200 µM

CN(C)c1ccc(Nc2nc(N3CCOCC3)c3ccccc3n2)cc1
IC50 [4]: 200 µM

CC(O)c1cccc(Nc2nc(N(C)C)c3ccccc3n2)c1 (stereo unspecified)
IC50 [4]: 95 µM

Cc1ccc2nc(Nc3ccc4nc(NCc5ccc6c(c5)OCO6)sc4c3)nc(NCCCO)c2c1
IC50 [4]: 105 µM

CNc1nc(Nc2cccc(O)c2)nc2ccccc12
IC50 [4]: 105 µM

Cn1nc(Nc2nc(NCCCO)c3ccccc3n2)c2ccccc21
IC50 [4]: 200 µM

Cc1c(Nc2nc(NCCCO)c3ccccc3n2)ccc2c1OCCO2
IC50 [4]: 135 µM

Cc1ccc2nc(Nc3ccc4nc(NCCc5ccc(S(N)(=O)=O)cc5)sc4c3)nc(NCCCO)c2c1
IC50 [4]: 10 µM

CN(C)c1nc(Nc2ccc3c(c2)OCCO3)nc2ccccc12
IC50 [4]: 80 µM

CCOc1cc(-c2nc3cc(-n4cnnn4)ccc3[nH]2)ccc1O
IC50 [4]: 200 µM

CC(=O)c1cccc(Nc2nc(N(C)C)c3ccccc3n2)c1
IC50 [4]: 100 µM

OCCCNc1nc(Nc2ccccc2)nc2ccccc12
IC50 [4]: 165 µM

CN1CCOc2cc(Nc3nc(NCCCO)c4ccccc4n3)ccc21
IC50 [4]: 70 µM

CCNc1nc(Nc2ccc(NC(C)=O)cc2)nc2ccccc12
Activity [3]: inactive
IC50 [4]: 30 µM

Cc1ccc2nc(Nc3ccc4nc(N5CCN(C)CC5)sc4c3)nc(NCCCO)c2c1
Activity [5]: Toxic
IC50 [4]: 1 µM

CC(=O)Nc1ccc(Nc2nc(NCC3CCCO3)c3ccccc3n2)cc1 (stereo unspecified)
Activity [1]: Active
Activity [2]: Non-Toxic
Activity [3]: Active
IC50 [4]: 45 µM

Cc1ccc2nc(Nc3ccc4nc(-c5cc[nH]n5)sc4c3)nc(NCCCO)c2c1
IC50 [4]: 20 µM

OCCCNc1nc(Nc2ccc3c(c2)OCCO3)nc2c(F)cccc12
IC50 [4]: 200 µM

CCNc1nc(Nc2cccc(O)c2)nc2ccccc12
IC50 [4]: 135 µM

CN(C)c1nc(Nc2ccc(O)cc2)nc2ccccc12
IC50 [4]: 70 µM

Cc1ccc2nc(Nc3ccc4nc(NCCOCc5ccccc5)sc4c3)nc(NCCCO)c2c1
IC50 [4]: 20 µM

CC(=O)Nc1ccc(Nc2nc(NCCCO)c3ccccc3n2)cc1
IC50 [4]: 200 µM

OCCCNc1nc(Nc2cccc(F)c2)nc2ccccc12
IC50 [4]: 135 µM

Cc1ccc2nc(Nc3ccc4cnn(C)c4c3)nc(NCCCO)c2c1
Activity [5]: Toxic
IC50 [4]: 30 µM

Cc1nc2ccc(Nc3nc(NCCCO)c4ccccc4n3)cc2o1
IC50 [4]: 10 µM

CC(=O)Nc1cccc(Nc2nc(NCCCO)c3ccccc3n2)c1
IC50 [4]: 110 µM

OCCCNc1nc(Nc2ccc3c(c2)OCO3)nc2ccccc12
IC50 [4]: 200 µM

CN(c1ccc2c(c1)OCCO2)c1nc(NCCCO)c2ccccc2n1
IC50 [4]: 200 µM

CN1CCN(c2nc(Nc3ccc(O)cc3)nc3ccccc23)CC1
IC50 [4]: 155 µM

CCNc1nc(Nc2ccc(O)cc2)nc2ccccc12
IC50 [4]: 100 µM

CN(C)c1ccc(Nc2nc(N(C)C)c3ccccc3n2)cc1
IC50 [4]: 60 µM

CC(=O)Nc1ccc(Nc2nc(N3CCCC3)c3ccccc3n2)cc1
Activity [3]: inactive
IC50 [4]: 35 µM

Cc1ccc2nc(Nc3ccc4nc(NCCOc5ccccc5)sc4c3)nc(NCCCO)c2c1
IC50 [4]: 110 µM

CCn1nc(CNC(=O)CN(C)C2CCNCC2)c2ccccc21
IC50 [4]: 70 µM

Cc1ccc(Nc2nc(NCCCO)c3ccccc3n2)cc1
IC50 [4]: 150 µM

Cc1ccc2nc(Nc3ccc4nc(N(CCO)CCO)sc4c3)nc(NCCCO)c2c1
IC50 [4]: 10 µM

CC(C)(C)C(Cn1ccnc1)NC(=O)Nc1ccc2[nH]ncc2c1 (stereo unspecified)
IC50 [4]: 190 µM

CC(=O)Nc1ccc(Nc2nc(NCCO)c3ccccc3n2)cc1
IC50 [4]: 60 µM
